Converted amounts (≈) assume the structure as drawn. Blank lines part the entries; values can stand above or below the molecule they belong to.
Assays:
[1] = Growth inhibition of mouse mock transfected BA/F3 cells assessed as decrease in cell viability after 3 days by luminescence based CellTiter-Glo assay; parameters: species or system BaF3
Procedure, shortened: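 Ba/F3 growth inhibition run as quadruplicate experiments. GI50 fitted with 95% confidence intervals.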

[2] = target: T1, Tyrosine-protein kinase Fer (Homo sapiens, UniProt P16591); assay: Inhibition of recombinant N-terminal His-tagged human FER (SH2 domain to C-terminal) expressed in Escherichia coli assessed as decrease in FL-Peptide22 substrate phosphorylation incubated for 90 mins
Target sequence in this assay (P16591 whole entry, the tested form may be a part): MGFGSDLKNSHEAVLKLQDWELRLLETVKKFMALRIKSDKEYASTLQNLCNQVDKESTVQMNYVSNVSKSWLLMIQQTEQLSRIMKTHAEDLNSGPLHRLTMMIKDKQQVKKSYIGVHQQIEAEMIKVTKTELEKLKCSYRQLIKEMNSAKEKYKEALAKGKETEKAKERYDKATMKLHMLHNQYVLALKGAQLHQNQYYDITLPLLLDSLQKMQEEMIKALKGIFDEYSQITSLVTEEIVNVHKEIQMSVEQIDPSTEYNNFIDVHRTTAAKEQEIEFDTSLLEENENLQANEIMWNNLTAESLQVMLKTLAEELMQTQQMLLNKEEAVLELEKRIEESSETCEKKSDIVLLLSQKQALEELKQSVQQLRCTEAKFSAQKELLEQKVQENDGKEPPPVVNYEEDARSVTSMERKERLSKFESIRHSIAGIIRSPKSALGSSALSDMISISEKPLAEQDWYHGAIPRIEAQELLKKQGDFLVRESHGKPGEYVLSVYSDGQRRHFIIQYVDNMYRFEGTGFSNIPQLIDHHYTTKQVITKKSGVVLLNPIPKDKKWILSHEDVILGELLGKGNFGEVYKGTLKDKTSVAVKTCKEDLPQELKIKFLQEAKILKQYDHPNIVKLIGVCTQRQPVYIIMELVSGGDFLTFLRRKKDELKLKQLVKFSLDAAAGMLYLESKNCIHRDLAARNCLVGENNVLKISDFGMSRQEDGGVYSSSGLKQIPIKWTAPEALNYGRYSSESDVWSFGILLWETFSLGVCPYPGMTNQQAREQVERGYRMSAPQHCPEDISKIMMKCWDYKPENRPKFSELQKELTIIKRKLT

[3] = target: T1, Tyrosine-protein kinase Fer
Target sequence in this assay (P16591 whole entry, looked up, the tested form may be a part): as the sequence (P16591 whole entry, the tested form may be a part) above

[4] = Cmax in BALB/cAnNCrlCrlj mouse at 10 mg/kg, po administered via gavage after 24 hrs; type: ADME, organism-based; parameters: dose 10 mg/kg, route oral; conditions: in vivo
Procedure, shortened: (§1)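 Mouse pharmacokinetics: compound given orally at 10 mg/kg. Unbound plasma concentration is reported as a mean value after oral dosing.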

[5] = target: ALK tyrosine kinase receptor (Homo sapiens) (UniProt Q9UM73); assay: Inhibition of recombinant N-terminal GST-fusion protein tagged human ALK cytoplasmic domain (1058 to 1620 residues) expressed in baculovirus expression system assessed as decrease in fluorescence labelled Srctide phosphorylation at 200 nM by off-chip mobility shift assay relative to control
[6] = Solubility in buffer at pH 6.8; type: physicochemical
Procedure, shortened: (§2)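 Solubility expressed as μg/mL, measured in pH 6.8 buffer and in FaSSIF.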

[7] = target: T2, Interleukin-1 receptor-associated kinase 4 (Homo sapiens) (UniProt Q9NWZ3); assay: Inhibition of recombinant N-terminal GST-fusion protein tagged human full length IRAK4 (1 to 460 residues) expressed in baculovirus expression system assessed as decrease in fluorescence labelled IRAK1 phosphorylation at 200 nM by off-chip mobility shift assay relative to control
T2 sequence (whole entry): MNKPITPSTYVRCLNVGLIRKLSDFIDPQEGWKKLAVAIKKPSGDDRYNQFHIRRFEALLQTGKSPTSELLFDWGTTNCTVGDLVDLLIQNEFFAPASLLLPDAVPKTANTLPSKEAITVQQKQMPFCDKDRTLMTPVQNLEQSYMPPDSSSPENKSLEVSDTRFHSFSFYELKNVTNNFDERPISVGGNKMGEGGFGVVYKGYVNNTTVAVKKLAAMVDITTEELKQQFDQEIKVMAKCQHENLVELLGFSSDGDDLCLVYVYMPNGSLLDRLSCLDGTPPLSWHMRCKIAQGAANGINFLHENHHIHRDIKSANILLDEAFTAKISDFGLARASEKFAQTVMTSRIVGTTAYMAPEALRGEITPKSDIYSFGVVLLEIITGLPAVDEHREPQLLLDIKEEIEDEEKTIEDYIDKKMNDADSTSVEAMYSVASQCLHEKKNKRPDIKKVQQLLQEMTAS

[8] = target: Mast/stem cell growth factor receptor Kit (Homo sapiens) (UniProt P10721); assay: Inhibition of recombinant N-terminal GST-fusion protein tagged human KIT cytoplasmic domain (544 to 976 residues) expressed in baculovirus expression system assessed as decrease in fluorescence labelled Srctide phosphorylation at 200 nM by off-chip mobility shift assay relative to control
[9] = target: Protein-tyrosine kinase 2-beta (Homo sapiens) (UniProt Q14289); assay: Inhibition of recombinant N-terminal GST-fusion protein tagged human full length PYK2 (1 to 967 residues) expressed in baculovirus expression system assessed as decrease in fluorescence labelled Blk/Lyntide phosphorylation at 200 nM by off-chip mobility shift assay relative to control
[10] = Oral bioavailability in BALB/cAnNCrlCrlj mouse at 10 mg/kg administered via gavage after 24 hrs; type: ADME, organism-based; conditions: in vivo; procedure, shortened: as §1
[11] = Protein binding in BALB/c mouse serum at 10 ug/mL incubated for 4 hrs under shaking condition by LC/MS/MS analysis; type: ADME, cell-free; conditions: read-out: PPB
Procedure, shortened: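 Binding determined using serum samples from BALB/c mice.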

BaF3 = assay: Antitumor activity against mouse BA/F3 cells expressing myc/His-tagged ETV6-FER kinase domain (452 to 821 residues) allografted in BALB/cAJcl nu/nu mouse assessed as decrease in tumor volume administered orally once per day for 4 days starting from 6 days after tumor cell implantation and measured during compound dosing; type: functional, cell-based
[12] = Solubility in FaSSIF; type: physicochemical; procedure, shortened: as §2
[13] = target: Macrophage colony-stimulating factor 1 receptor (Homo sapiens) (UniProt P07333); assay: Inhibition of recombinant N-terminal GST-fusion protein tagged human FMS cytoplasmic domain (538 to 972 residues) expressed in baculovirus expression system assessed as decrease in fluorescence labelled Srctide phosphorylation at 200 nM by off-chip mobility shift assay relative to control
[14] = target: Mitogen-activated protein kinase kinase kinase 9 (Homo sapiens) (UniProt P80192); assay: Inhibition of recombinant N-terminal GST-fusion protein tagged human MLK1 catalytic domain (110 to 422 residues) expressed in baculovirus expression system assessed as decrease in GST-labelled MAP2K7 phosphorylation at 200 nM by HRP-labelled anti-rabbit antibody based ELISA method relative to control
[15] = AUC in BALB/cAnNCrlCrlj mouse at 10 mg/kg, po administered via gavage after 24 hrs; type: ADME, organism-based; parameters: time < 24 hr, dose 10 mg/kg, route oral; conditions: in vivo; procedure, shortened: as §1
[16] = Effective permeability of compound at 5 uM after 24 hrs at pH 7.4 by LC/MS/MS based PAMPA assay; type: ADME; conditions: read-out: Peff
[17] = Metabolic stability in mouse liver microsomes assessed as parent compound remaining at 1 uM after 30 mins relative to control; type: ADME, Microsome; conditions: read-out: Stability
Procedure, shortened: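 Test compound at 1.0 μM incubated 30 min with mouse liver microsomes (1.0 mg/mL protein). The fraction of parent remaining is reported.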

[18] = target: Receptor-type tyrosine-protein kinase FLT3 (Homo sapiens) (UniProt P36888); assay: Inhibition of recombinant N-terminal GST-fusion protein tagged human FLT3 cytoplasmic domain (564 to 993 residues) expressed in baculovirus expression system assessed as decrease in fluorescence labelled Srctide phosphorylation at 200 nM by off-chip mobility shift assay relative to control
[19] = Toxicity in BALB/cAJcl nu/nu mouse allografted with mouse BA/F3 cells expressing myc/His-tagged ETV6-FER kinase domain (452 to 821 residues) assessed as change in body weight loss at 12.5 to 100 mg/kg, po administered once per day for 4 days starting from 6 days after tumor cell implantation and measured during compound dosing; type: organism-based; conditions: in vivo
[20] = Total plasma clearance in BALB/cAnNCrlCrlj mouse at 1 mg/kg, iv after 24 hrs; type: ADME, organism-based
Procedure, shortened: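 Clearance measured after a single intravenous dose of 1 mg/kg in mice.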

[21] = target: Tyrosine-protein kinase Fes/Fps (Homo sapiens) (UniProt P07332); assay: Inhibition of recombinant N-terminal GST fusion protein tagged human full length FES (1 to 413/416 to 822 residues) expressed in baculovirus expression system assessed as decrease in fluorescence labelled Srctide phosphorylation at 200 nM by off-chip mobility shift assay relative to control
Mus musculus = assay: Unbound plasma concentration in BALB/cAnNCrlCrlj mouse at 10 mg/kg, po administered via gavage after 24 hrs by non-compartmental analysis; type: ADME, organism-based; conditions: in vivo; procedure, shortened: as §1
[22] = target: Proto-oncogene tyrosine-protein kinase ROS (Homo sapiens) (UniProt P08922); assay: Inhibition of recombinant N-terminal GST-fusion protein tagged human ROS1 cytoplasmic domain (1883 to 2347 residues) expressed in baculovirus expression system assessed as decrease in fluorescence labelled IRS1 phosphorylation at 200 nM by off-chip mobility shift assay relative to control
[23] = target: Mitogen-activated protein kinase kinase kinase kinase 4 (Homo sapiens) (UniProt O95819); assay: Inhibition of recombinant N-terminal GST-fusion protein tagged human HGK catalytic domain (1 to 328 residues) expressed in baculovirus expression system assessed as decrease in fluorescence labelled Moesin-derived phosphorylation at 200 nM by off-chip mobility shift assay relative to control
[24] = target: High affinity nerve growth factor receptor (Homo sapiens) (UniProt P04629); assay: Inhibition of recombinant N-terminal GST-fusion protein tagged human TRKA cytoplasmic domain (436 to 790 residues) expressed in baculovirus expression system assessed as decrease in fluorescence labelled CSKtide phosphorylation at 200 nM by off-chip mobility shift assay relative to control
[25] = target: Tyrosine-protein kinase SYK (Homo sapiens) (UniProt P43405); assay: Inhibition of recombinant N-terminal GST-fusion protein tagged human full length SYK (1 to 635 residues) expressed in baculovirus expression system assessed as decrease in fluorescence labelled Blk/Lyntide phosphorylation at 200 nM by off-chip mobility shift assay relative to control
[26] = target: T1, Tyrosine-protein kinase Fer; assay: Inhibition of recombinant N-terminal GST-tagged human full length FER (1 to 822 residues) expressed in baculovirus expression system decrease in fluorescence labelled Srctide phosphorylation at 200 nM by off-chip mobility shift assay relative to control
Target sequence in this assay (P16591 whole entry, looked up, the tested form may be a part): as the sequence (P16591 whole entry, the tested form may be a part) above

[27] = target: CDK2/Cyclin A2 (Homo sapiens) (UniProt P24941+P20248); assay: Inhibition of recombinant human full length N-terminal GST-tagged CDK2 (1 to 298 residues)/GST-tagged CyclinA2 (1 to 432 residues) expressed in baculovirus expression system assessed as decrease in fluorescence labelled modified histone H1 phosphorylation at 200 nM by off-chip mobility shift assay relative to control
[28] = target: T3, Testis-specific serine/threonine-protein kinase 1 (Homo sapiens) (UniProt Q9BXA7); assay: Inhibition of recombinant N-terminal GST fusion protein tagged human full length TSSK1 (1 to 367 residues) expressed in baculovirus expression system assessed as decrease in fluorescence labelled GS peptide phosphorylation at 200 nM by off-chip mobility shift assay relative to control
T3 sequence (whole entry): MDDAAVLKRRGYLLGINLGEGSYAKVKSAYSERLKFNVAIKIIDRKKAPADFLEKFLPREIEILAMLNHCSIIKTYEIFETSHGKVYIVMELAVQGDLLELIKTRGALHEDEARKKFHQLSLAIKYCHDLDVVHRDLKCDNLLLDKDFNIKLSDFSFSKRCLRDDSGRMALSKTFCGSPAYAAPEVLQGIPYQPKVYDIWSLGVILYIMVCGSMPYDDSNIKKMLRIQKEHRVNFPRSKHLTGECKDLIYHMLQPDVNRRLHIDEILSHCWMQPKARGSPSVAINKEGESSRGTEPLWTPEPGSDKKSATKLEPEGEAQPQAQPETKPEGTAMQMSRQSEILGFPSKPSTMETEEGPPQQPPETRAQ

[29] = target: Serine/threonine-protein kinase Chk2 (Homo sapiens) (UniProt O96017); assay: Inhibition of recombinant N-terminal GST-fusion protein tagged human full length CHK2 (1 to 543 residues) expressed in baculovirus expression system assessed as decrease in fluorescence labelled CHKtide phosphorylation at 200 nM by off-chip mobility shift assay relative to control
Sequence of Serine/threonine-protein kinase Chk2 (Homo sapiens) (O96017 whole entry, the tested form may be a part): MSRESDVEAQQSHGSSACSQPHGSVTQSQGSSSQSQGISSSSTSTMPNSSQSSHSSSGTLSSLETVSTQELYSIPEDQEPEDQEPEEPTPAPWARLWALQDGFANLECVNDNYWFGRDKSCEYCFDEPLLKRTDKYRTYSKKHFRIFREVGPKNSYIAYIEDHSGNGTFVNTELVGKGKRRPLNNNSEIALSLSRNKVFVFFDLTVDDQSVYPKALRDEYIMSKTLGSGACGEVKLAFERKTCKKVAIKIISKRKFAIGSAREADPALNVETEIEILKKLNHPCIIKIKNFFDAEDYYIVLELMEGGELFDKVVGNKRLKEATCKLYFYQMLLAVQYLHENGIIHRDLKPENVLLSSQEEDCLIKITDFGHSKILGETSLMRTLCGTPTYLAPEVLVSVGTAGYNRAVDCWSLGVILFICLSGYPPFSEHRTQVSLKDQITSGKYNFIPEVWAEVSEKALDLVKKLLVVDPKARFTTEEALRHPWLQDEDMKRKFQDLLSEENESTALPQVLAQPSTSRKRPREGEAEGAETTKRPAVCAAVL

Sequence of Proto-oncogene tyrosine-protein kinase ROS (Homo sapiens) (P08922 whole entry, the tested form may be a part): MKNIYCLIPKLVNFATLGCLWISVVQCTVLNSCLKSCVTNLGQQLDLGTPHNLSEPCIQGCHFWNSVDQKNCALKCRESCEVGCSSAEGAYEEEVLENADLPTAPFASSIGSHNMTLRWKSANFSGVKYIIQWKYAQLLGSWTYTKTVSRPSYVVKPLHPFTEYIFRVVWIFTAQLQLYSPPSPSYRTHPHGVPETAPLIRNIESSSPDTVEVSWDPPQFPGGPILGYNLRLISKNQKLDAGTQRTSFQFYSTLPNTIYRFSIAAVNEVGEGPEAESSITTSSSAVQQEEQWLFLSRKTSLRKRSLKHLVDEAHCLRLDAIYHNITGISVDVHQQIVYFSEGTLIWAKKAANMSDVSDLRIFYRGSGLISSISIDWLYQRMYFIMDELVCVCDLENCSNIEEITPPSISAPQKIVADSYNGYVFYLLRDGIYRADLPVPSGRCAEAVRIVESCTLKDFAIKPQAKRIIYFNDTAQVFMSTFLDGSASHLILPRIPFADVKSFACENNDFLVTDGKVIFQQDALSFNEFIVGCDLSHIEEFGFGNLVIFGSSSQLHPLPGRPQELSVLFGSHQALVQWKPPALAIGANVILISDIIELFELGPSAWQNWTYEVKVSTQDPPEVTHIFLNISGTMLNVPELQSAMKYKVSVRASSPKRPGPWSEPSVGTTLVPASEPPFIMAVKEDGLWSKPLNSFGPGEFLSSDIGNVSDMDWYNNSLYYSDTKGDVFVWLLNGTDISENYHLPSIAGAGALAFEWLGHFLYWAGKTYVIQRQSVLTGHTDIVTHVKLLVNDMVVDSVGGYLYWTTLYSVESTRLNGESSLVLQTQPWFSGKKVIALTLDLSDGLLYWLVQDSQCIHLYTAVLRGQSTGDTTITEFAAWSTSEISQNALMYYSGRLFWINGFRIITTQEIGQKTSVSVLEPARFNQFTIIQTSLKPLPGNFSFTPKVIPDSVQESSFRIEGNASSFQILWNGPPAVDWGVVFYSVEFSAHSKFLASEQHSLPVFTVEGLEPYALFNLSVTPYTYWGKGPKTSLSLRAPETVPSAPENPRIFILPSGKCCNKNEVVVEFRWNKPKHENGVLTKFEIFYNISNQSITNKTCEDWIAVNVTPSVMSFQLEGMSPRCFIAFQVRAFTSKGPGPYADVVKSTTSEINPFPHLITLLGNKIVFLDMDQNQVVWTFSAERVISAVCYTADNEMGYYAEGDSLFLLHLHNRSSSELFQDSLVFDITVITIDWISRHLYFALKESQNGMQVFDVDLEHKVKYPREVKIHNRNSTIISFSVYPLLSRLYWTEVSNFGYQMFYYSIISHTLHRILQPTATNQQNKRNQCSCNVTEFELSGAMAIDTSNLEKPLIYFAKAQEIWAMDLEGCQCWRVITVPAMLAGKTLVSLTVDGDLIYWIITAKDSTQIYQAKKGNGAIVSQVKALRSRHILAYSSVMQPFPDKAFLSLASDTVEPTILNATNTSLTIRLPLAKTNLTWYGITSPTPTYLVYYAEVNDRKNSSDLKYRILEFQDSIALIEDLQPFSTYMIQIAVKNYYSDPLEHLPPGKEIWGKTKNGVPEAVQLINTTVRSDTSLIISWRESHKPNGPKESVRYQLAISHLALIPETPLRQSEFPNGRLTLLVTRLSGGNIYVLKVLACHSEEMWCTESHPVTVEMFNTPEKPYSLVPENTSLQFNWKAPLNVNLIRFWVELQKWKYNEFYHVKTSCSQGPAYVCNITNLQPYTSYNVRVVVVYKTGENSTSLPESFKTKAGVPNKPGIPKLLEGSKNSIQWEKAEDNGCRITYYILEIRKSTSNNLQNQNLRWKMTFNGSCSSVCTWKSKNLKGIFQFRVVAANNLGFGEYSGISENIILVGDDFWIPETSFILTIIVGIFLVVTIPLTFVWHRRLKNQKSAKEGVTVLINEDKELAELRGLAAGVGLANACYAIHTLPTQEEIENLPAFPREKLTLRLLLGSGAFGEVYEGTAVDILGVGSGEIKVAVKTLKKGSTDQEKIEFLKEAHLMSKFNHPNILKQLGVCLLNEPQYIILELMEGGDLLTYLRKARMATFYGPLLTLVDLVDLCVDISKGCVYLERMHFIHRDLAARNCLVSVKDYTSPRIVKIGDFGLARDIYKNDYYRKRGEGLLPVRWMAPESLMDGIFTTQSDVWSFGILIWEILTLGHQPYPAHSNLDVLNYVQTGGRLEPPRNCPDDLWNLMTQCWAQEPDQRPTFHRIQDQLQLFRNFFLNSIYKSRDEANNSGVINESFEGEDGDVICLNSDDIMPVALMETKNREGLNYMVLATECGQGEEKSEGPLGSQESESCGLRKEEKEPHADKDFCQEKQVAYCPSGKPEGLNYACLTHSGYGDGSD
Sequence of Mitogen-activated protein kinase kinase kinase kinase 4 (Homo sapiens) (O95819 2-1239 limits assumed): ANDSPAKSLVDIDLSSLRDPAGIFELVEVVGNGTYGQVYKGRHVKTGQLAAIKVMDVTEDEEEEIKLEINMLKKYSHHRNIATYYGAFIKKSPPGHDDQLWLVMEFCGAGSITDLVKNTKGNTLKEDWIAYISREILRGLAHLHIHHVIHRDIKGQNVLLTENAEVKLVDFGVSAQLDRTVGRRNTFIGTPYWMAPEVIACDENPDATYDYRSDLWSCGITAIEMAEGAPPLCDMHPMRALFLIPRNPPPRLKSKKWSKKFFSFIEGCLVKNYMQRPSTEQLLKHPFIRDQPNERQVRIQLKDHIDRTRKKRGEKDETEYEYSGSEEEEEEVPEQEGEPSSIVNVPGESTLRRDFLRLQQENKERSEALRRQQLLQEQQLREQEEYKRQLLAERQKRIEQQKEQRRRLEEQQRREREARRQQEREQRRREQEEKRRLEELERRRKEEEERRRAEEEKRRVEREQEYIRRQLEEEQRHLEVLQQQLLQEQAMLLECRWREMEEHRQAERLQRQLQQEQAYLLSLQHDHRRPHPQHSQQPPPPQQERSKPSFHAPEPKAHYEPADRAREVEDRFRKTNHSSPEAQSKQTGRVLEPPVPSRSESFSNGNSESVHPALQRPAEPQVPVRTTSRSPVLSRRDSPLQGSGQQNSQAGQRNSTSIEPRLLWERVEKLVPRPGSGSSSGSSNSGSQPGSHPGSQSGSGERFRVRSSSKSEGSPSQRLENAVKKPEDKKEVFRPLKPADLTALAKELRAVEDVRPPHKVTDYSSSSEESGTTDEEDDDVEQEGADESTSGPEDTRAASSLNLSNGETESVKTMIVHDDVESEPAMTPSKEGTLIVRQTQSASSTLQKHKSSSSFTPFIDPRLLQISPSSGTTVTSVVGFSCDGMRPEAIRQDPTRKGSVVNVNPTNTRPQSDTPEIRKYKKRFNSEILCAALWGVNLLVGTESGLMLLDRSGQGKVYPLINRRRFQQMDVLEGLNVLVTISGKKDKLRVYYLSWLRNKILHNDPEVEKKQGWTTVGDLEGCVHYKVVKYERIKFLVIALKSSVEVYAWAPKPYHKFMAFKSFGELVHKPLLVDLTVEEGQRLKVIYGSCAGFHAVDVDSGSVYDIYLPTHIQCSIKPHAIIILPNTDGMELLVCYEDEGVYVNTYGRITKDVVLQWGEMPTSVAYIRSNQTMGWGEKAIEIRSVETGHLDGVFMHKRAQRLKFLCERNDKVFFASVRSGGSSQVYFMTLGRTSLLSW

SMILES: Cc1cccc(Nc2nc(NC3CCCCC3N)cc3c2C(=O)NCC3)c1 (racemic)
GI50 at 72 h [1]: 4300 nM

SMILES: Cc1cccc(Nc2nc(N[C@@H]3CCCC[C@@H]3N)c(C#N)c3cn[nH]c(=O)c23)c1
Cmax [4]: 360 ng/mL
inhibition [5]: > 90%
solubility [6]: 0.9 µg/mL (≈ 2.31 µM)
inhibition [7]: > 90%
inhibition [8]: > 90%
inhibition [9]: > 90%
bioavailability [10]: 34%
fraction unbound at 4 h, 10 ug/mL [11]: 0.01
Activity (BaF3): Dose-dependent effect
solubility [12]: 2.1 µg/mL (≈ 5.39 µM)
inhibition [13]: > 90%
inhibition [14]: > 90%
AUC at 24 h [15]: 4800 ng·h/mL
GI50 [3]: 1.9 nM
Papp at 24 h, 5 µM [16]: > 50 ×10⁻⁶ cm/s
remaining at 0.5 h, 1 µM [17]: 96%
GI50 at 72 h [1]: 220 nM
inhibition [18]: > 90%
Activity [19]: Non-Toxic
clearance [20]: 12 mL/min/kg
inhibition [21]: > 90%
Cp(f) (Mus musculus): 3.1 nM
inhibition [22]: > 90%
inhibition [23]: > 90%
inhibition [24]: > 90%
inhibition [25]: > 90%
inhibition [26]: > 90%
inhibition [27]: > 90%
inhibition [28]: > 90%
inhibition [29]: > 90%
IC50 [2]: 0.49 nM

SMILES: Cc1cccc(-n2c(=O)[nH]c3cc(C#N)c(N[C@@H]4CCCC[C@@H]4N)nc32)c1
IC50 [2]: > 1300 nM

SMILES: Cc1cccc(Nc2nc(NC3CCCCC3N)cc3cn[nH]c(=O)c23)c1 (racemic)
GI50 at 72 h [1]: 1500 nM

SMILES: Cc1cccc(Nc2nc(NC3CCCCC3N)c(Cl)c3cn[nH]c(=O)c23)c1 (racemic)
GI50 at 72 h [1]: 1500 nM

SMILES: Cc1cccc(Nc2ccc(C#N)c(N[C@@H]3CCCC[C@@H]3N)n2)c1
IC50 [2]: > 4000 nM

SMILES: Cc1cccc(Nc2nc(NC3CCCCC3N)cc3cc[nH]c(=O)c23)c1 (racemic)
GI50 at 72 h [1]: 1920 nM

Second part, led by results:

IC50 [2]: > 4000 nM
SMILES: Cc1cccc(Cc2nc(N[C@@H]3CCCC[C@@H]3N)c(C#N)cc2C(N)=O)c1

GI50 [3]: > 4000 nM
IC50 [2]: > 4000 nM
SMILES: N#Cc1cc2c(N)nn(Cc3ccccc3)c2nc1NC1CCCCC1N (racemic)
GI50 at 72 h [1]: > 5000 nM

IC50 [2]: > 4000 nM
SMILES: N#Cc1cc(C(N)=O)c(N)nc1N[C@@H]1CCCC[C@@H]1N

Cmax [4]: 420 ng/mL
solubility [6]: 35 µg/mL (≈ 96 µM)
bioavailability [10]: 17%
fraction unbound at 4 h, 10 ug/mL [11]: 0.01
solubility [12]: 49 µg/mL (≈ 134 µM)
AUC at 24 h [15]: 2400 ng·h/mL
Papp at 24 h, 5 µM [16]: 16 ×10⁻⁶ cm/s
remaining at 0.5 h, 1 µM [17]: 100%
clearance [20]: 12 mL/min/kg
SMILES: Cc1cccc(Nc2nc(N[C@@H]3CCCC[C@@H]3N)c(C#N)cc2C(N)=O)c1

From ChEMBL document CHEMBL4304751, “Discovery of Novel Pyrido-pyridazinone Derivatives as FER Tyrosine Kinase Inhibitors with Antitumor Activity” (ACS Med Chem Lett, 2019)
